# Results taken from article PMC8137579 (Cancer research, 2021).
# “Also recorded” adds a separate entry of the source. Like-named read-outs stand apart in the source and are kept apart here.
# How the values were obtained:
# [1] = biological target: HuR dimerization (HuR-Nluc + HuR-Cluc reporter, U251 cells) (Homo sapiens, UniProt Q15717); experiment: cell-based split firefly luciferase - HuR dimerization assay
# Outline: (§1)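 Stable U251 lines carried doxycycline-inducible HuR-Nluc plus HuR-Cluc (dimer reporter) or full-length Fluc (control reporter), kept under hygromycin B and G418. 30,000–50,000 cells/well were induced with doxycycline 0.75 ug/ml for 48 h, then given test compound or vehicle for 6 h. Luminescence was read with D-luciferin substrate.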
# [2] = system: U251 cells expressing Fluc construct; experiment: split firefly luciferase assay, control reporter; assay type: cell-based
# Outline: as §1
# [3] = aqueous solubility; assay type: physicochemical
# [4] = biological target: kinases; experiment: SelectScreen kinase profiling; assay type: biochemical; conditions: compared to the parent SRI-41664
# Outline: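 Done as an outsourced SelectScreen kinase profiling service. 10-point titrations were run against NTRK1, AAK1, IRAK1, PIM1 and cMET kinases.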
# [5] = system: U251 glioma cell line; experiment: PrestoBlue cell viability assay, U251; assay type: cell-based
# Outline: (§2)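 PrestoBlue viability read-out after 48 h exposure to the test compound. U251 and LN229 were grown in DMEM/F12 with 10% FBS, 2 mM L-glutamine and 100 U/ml penicillin/streptomycin. Data were normalised to vehicle-treated cells, and dose-response curves were fitted with the Boltzmann equation to give IC50; n=5 per cell line.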
# [6] = system: LN229 glioma cell line; experiment: PrestoBlue cell viability assay, LN229; assay type: cell-based; conditions: read-out: IC50 cell viability, 48 hours of treatment
# Outline: as §2
# [7] = system: PDGx XD456 glioma cell line; experiment: PrestoBlue cell viability assay, XD456; assay type: cell-based, human; conditions: read-out: IC50 cell viability, 48 hours of treatment
# [8] = system: U251 glioma cell line; experiment: cell cycle analysis; assay type: cell-based; conditions: 10 uM for 18 hours
# [9] = system: LN229 glioma cell line; experiment: cell cycle analysis; assay type: cell-based; conditions: 10 uM for 18 hours
# [10] = system: PDGx XD456 glioma cell line; experiment: cell cycle analysis; assay type: cell-based, human; conditions: 10 uM for 18 hours
# [11] = system: primary human neurons; experiment: toxicity in primary human neurons; assay type: cell-based
# [12] = system: primary human astrocytes; experiment: toxicity in primary human astrocytes; assay type: cell-based
# Outline: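 Primary human neurons (poly-L-lysine plates) or astrocytes were treated up to 25 uM for 48 h. Cells were fixed in 3.7% paraformaldehyde (pH 7.4) for 13 min, permeabilised with 0.3% Triton X-100 and blocked with 3% BSA/glycine. Staining used anti-cleaved caspase-3 (1:200, overnight 4°C) and Alexa 594 secondary, with DAPI counterstain. Percent positive cells was scored; at least three experiments.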
# [13] = system: Bcl2 mRNA; experiment: Taqman quantification of Bcl2 mRNA in glioma cell lines; assay type: cell-based; conditions: 10 uM for 24 hours
# [14] = system: Mcl1 mRNA; experiment: Taqman quantification of Mcl1 mRNA in glioma cell lines; assay type: cell-based; conditions: for average decrease of Mcl1/18S mRNA ratio: 10 uM for 24 hours
# Outline: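 Glioma cells (U251, U87, LN229) were exposed to 10 uM test compound or vehicle for 24 h. mRNA was isolated with RNeasy Mini Kit and QIAshredder columns. Bcl2, Mcl1 and 18S transcripts were quantified by Taqman gene-specific probes. Bcl2/18S and Mcl1/18S ratios were compared with vehicle control; three experiments.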
# [15] = biological target: interaction of the HuR protein with Bcl2 and Mcl1 mRNAs (Homo sapiens, UniProt Q15717); experiment: HuR/mRNA co-immunoprecipitation assay; assay type: cell-based; conditions: U251 cells
# Chain of interaction of the HuR protein with Bcl2 and Mcl1 mRNAs (Q15717 2-326 limits assumed): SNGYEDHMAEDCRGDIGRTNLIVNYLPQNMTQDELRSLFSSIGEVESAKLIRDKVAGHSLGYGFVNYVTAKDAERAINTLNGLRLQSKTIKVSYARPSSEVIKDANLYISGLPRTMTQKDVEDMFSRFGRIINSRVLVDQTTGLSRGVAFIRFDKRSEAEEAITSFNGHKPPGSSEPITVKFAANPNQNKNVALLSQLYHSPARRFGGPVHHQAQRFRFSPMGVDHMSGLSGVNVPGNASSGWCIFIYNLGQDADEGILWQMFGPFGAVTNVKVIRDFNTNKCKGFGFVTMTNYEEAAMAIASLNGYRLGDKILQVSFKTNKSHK
# Outline: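 Run in U251 cells with the RiboCluster Profiler RIP-assay kit and a polyclonal anti-HuR antibody. Co-precipitated Bcl2 and Mcl1 transcripts and 18S RNA were quantified by Taqman with gene-specific probes. Binding was compared with vehicle-treated control.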
# [16] = system: Bcl2 and Mcl1 protein levels; experiment: western blot of Bcl2 and Mcl1 proteins in cytoplasmic fractions; assay type: cell-based; conditions: U251 and XD456; 10 uM for 48 hours
# Outline: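 U251 and PDGx XD456 cells were treated for 48 h with test compound or vehicle. Nuclear and cytoplasmic fractions were separated with NE-PER reagents and verified by lamin A/C (nuclear) and tubulin alpha (cytoplasmic). Bcl2 and Mcl1 were detected by western blot.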
# [17] = system: cleaved caspase-3 and cleaved PARP; experiment: western blot of apoptosis markers; assay type: cell-based; conditions: glioma cell lines; 10 uM for 48 hours
# Outline: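 Glioma cell lines were given 10 uM test compound or vehicle for 48 h. Cleaved PARP and cleaved caspase-3 were probed by western blot.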
# [18] = system: HuR protein; experiment: western blot of HuR protein levels; assay type: cell-based
# [19] = system: U251 cell line; experiment: attached cell colony formation assay, U251; assay type: cell-based
# [20] = system: XD456 cell line; experiment: attached cell colony formation assay, XD456; assay type: cell-based, human
# [21] = system: U251 cell line; experiment: soft agar colony formation assay, U251; assay type: cell-based
# Outline: (§3)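 Soft agar format: cells embedded in a 0.45% low-melting agarose top layer over a 0.9% agarose bottom layer. Colonies were stained with 0.1% crystal violet and counted after three weeks. n=3 attached, n=4 soft agar; Student t-test.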
# [22] = system: XD456 cell line; experiment: soft agar colony formation assay, XD456; assay type: cell-based, human
# Outline: as §3
# [23] = in vivo pharmacokinetic assessment; set-up: species or system C57Bl/6 mice; conditions: mouse
# [24] = system: PDGx XD456 intracranial glioma; experiment: in vivo mouse intracranial glioma model; set-up: species or system athymic nude mice; conditions: 15 mg/kg, twice a day for three weeks, intraperitoneal
# Outline: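 Athymic nude mice bore intracranial PDGx XD456 cells transduced with firefly luciferase and EGFP. After 4.5 days of tumour establishment, mice were randomised to vehicle or test compound, 15 mg/kg ip twice daily for three weeks. Tumour bioluminescence (radiance) was imaged at weeks 2 and 3, with body weight tracked; n=5, Student t-test. Brain slices were checked for EGFP and immunostained for HuR, Bcl2 and Mcl1.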
# Chain of HuR dimerization (HuR-Nluc + HuR-Cluc reporter, U251 cells) (Q15717 2-326 limits assumed): as above
smiles,measurement,setting,value
CN(c1ccc2ncc(-c3ccc4cn[nH]c4c3)n2n1)C1CCOCC1 [SRI-42127],maximum inhibition of HuR dimerization,[1]; 6 hours of cell treatment,90±1%
same,"IC50 for inhibition of HuR dimerization, after increase in HuR dimerization by two fold","[1]; U251 with dox-inducible HuR-dimerization reporters, 6 hours",1.9 ± 0.1 µM
same,HuR inhibition potential in the presence of kinase inhibitors,[1]; all evaluated kinase inhibitors,retained its HuR inhibition potential
same,IC50,"[1]; read-out: IC50 for inhibition of HuR dimerization, before increase in HuR dimerization, U251 with dox-inducible HuR-dimerization reporters, 6 hours",1.2 ± 0.1 µM
same,IC50,"[1]; read-out: IC50 of inhibition of HuR dimerization, U251 cells co-expressing HuR-Nluc and HuR-Cluc, 6 hours of treatment",1.2 ± 0.2 µM
same,half inhibition in the control reporter assay,[2],half inhibitions were not reached
same,aqueous solubility,[3],readily soluble
same,kinase inhibition potential,[4],reduced kinase inhibition potential
same,"IC50 for inhibition of cell viability, after enhancement of HuR-dimer formation by two fold","[5]; U251 with dox-inducible HuR-dimerization reporters, 48 hours",8.0 ± 0.8 µM
same,IC50,"[5]; read-out: IC50 cell viability, U251, 48 hours of treatment",2.8 ± 0.6 µM
same,IC50,"[5]; read-out: IC50 for inhibition of cell viability, before enhancement of HuR-dimer formation, U251 with dox-inducible HuR-dimerization reporters, 48 hours",2.8 ± 0.4 µM
same,IC50,[6],3.2 ± 0.6 µM
same,IC50,[7],4 ± 0.6 µM
same,increase of cells in G1 phase compared to control,[8],97±33%
same,reduction of cells in S phase compared to control,[8],65±4%
same,increase of cells in G1 phase compared to control,[9],56±28%
same,reduction of cells in S phase compared to control,[9],60±3%
same,increase of cells in G1 phase compared to control,[10],210±40%
same,reduction of cells in S phase compared to control,[10],70±3%
same,decline of cellular metabolism of neurons,[11]; 25 uM for 48 hours,about 44%
same,neuronal cytotoxicity,[11]; concentrations below 15 uM,low neuronal and astrocyte cytotoxicity
same,cell numbers and cell sprouting of neurons,[11]; up to 15 uM for 48 hours,remained unchanged
same,morphological changes of neurons,[11]; up to 15 uM for 48 hours,no morphological changes
same,cleaved caspase-3 immunostaining in neurons,"[11]; up to 15 uM, 48 hours",no significant alterations
same,astrocyte cytotoxicity,[12]; concentrations below 15 uM,low neuronal and astrocyte cytotoxicity
same,cleaved caspase-3 activation in astrocytes,[12]; up to 15 uM,did not observe significant alterations
same,average decrease of Bcl2/18S mRNA ratio,[13]; LN229,95±2%
same,average decrease of Bcl2/18S mRNA ratio,[13]; U87,95±2%
same,average decrease of Bcl2/18S mRNA ratio,[13]; U251,96±2%
same,average decrease of Bcl2/18S mRNA ratio,[13]; XD456,96±2%
same,average decrease of Mcl1/18S mRNA ratio,[14]; LN229,87±8%
same,average decrease of Mcl1/18S mRNA ratio,[14]; U87,86±7%
same,average decrease of Mcl1/18S mRNA ratio,[14]; U251,95±3%
same,average decrease of Mcl1/18S mRNA ratio,[14]; XD456,90±9%
same,reduction in Mcl1 mRNA compared to control,"[14]; range over U251, U87, LN229, XD456, 10 uM, 24 h",87–95%
same,interaction of HuR protein with Bcl2 and Mcl1 mRNAs compared to control,[15],significant reduction
same,Bcl2 and Mcl1 protein levels in cytoplasmic fractions compared to control,[16],dramatic reduction
same,signs of apoptosis,[17],cleaved caspase-3 and cleaved PARP
same,total HuR protein levels,"[18]; 3 uM and 10 uM, 8–12 hours of treatment",did not alter
same,HuR cytoplasmic levels versus control,[18]; prolonged treatment,decrease
same,number of colonies,[19]; 3uM,49±28
same,number of colonies,[19]; 10 uM,No significant numbers of colonies were detected
same,number of colonies,[20]; 3uM,34±12
same,number of colonies,[20]; 10 uM,No significant numbers of colonies were detected
same,number of colonies,[21]; 3uM,90±70
same,number of colonies,[21]; 10 uM,No significant numbers of colonies were detected
same,number of colonies,[22]; 3uM,39±6
same,number of colonies,[22]; 10 uM,No significant numbers of colonies were detected
same,brain-to-plasma concentration ratio,[23],0.42±0.05
same,BBB permeability,[23]; in vivo,superior BBB permeability
same,half-life,[23]; 10 mg/kg by IP,9.6 min
same,tumor progression (tumor reporter luminescence signal) compared to control group,[24],reduction of tumor progression; also recorded: not statistically significant
same,weight changes compared to the control group,[24],not significant
